Published values gathered from unrelated publications.
Compare with care: the assays were run in different laboratories.
Target: Mitogen-activated protein kinase kinase kinase 2 (MAP3K2, Homo sapiens, UniProt Q9Y2U5)
Sequence (Q9Y2U5 1-619, as in one of the studies): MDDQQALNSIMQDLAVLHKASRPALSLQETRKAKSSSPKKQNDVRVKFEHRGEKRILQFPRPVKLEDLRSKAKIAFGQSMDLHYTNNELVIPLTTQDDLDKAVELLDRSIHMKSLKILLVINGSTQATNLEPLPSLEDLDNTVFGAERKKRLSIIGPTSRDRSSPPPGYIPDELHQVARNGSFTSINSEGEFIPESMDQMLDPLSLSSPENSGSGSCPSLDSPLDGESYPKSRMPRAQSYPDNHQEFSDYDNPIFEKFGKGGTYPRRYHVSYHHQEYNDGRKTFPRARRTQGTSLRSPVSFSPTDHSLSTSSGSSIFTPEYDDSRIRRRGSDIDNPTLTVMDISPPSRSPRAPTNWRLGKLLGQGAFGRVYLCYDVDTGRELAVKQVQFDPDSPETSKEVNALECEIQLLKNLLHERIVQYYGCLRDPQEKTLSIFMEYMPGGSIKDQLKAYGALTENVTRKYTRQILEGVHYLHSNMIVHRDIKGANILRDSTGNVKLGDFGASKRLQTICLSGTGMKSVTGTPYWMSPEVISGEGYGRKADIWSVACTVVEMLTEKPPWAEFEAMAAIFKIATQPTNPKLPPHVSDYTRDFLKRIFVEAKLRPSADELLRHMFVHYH

Compound	assay	setting	quantity	result
O=c1[nH]c2ccccc2n1C1CCN(Cc2ccc(-c3[nH]c4cc5ncnc5cc4nc3-c3ccccc3)cc2)CC1	cell-free assay	0.5 µM	remaining signal	92.4%
N#CC1(c2ccccn2)CCN(Cc2cc(C(=O)O)c(=O)n3ccccc23)CC1	cell-free assay, competition with immobilised ligand	1 µM	remaining binding	76%
COc1ncccc1-c1cnn2ccc(N3CCN(C(=O)OC(C)C)CC3)nc12	binding, competition with immobilised ligand	1 µM	remaining binding	100%
Cn1cc(-c2cc(F)cc(N3CCn4c(cc5c4CCCC5)C3=O)c2CO)cc(Nc2ccc(N3CCN(C4COC4)CC3)cn2)c1=O	enzyme activity, inhibitor	0.1 µM	inhibition	-1%
CC(C)(C)c1cc(C=C(C#N)C#N)cc(Br)c1O	enzyme activity, inhibitor	0.5 µM	remaining activity	93.7%
Cn1cc(-c2cccc(N3CCc4c(sc5c4CC(C)(C)C5)C3=O)c2CO)cc(Nc2ccncn2)c1=O	enzyme activity, inhibitor	1 µM	inhibition	-2%
Nc1ncc(-c2nc(N3CCOCC3)nc(N3CCOCC3)n2)c(C(F)F)n1	binding, competition with immobilised ligand	10 µM	remaining binding	71%
Cn1cncc1[C@](O)(COc1ccc(C#N)cc1-c1ccc(OC(F)(F)F)cc1)c1ccc(C#N)cc1	cell-free assay, competition with immobilised ligand	1 µM	remaining binding	77%
COCc1c(-c2cc3cc(C)cc(OC)c3s2)c2c(N)ncnn2c1CN1CCNC(=O)C1	cell-free assay, competition with immobilised ligand	1 µM	inhibition	98.8%
Cc1nn(C)cc1-c1nc2c(N3CCN(Cc4ccc(Cl)cc4)CC3)c(Cl)cnc2[nH]1	binding, competition with immobilised ligand	1 µM	remaining binding	77%
COc1cc(Nc2ncc(F)c(Nc3ccc4c(n3)NC(=O)C(C)(C)O4)n2)cc(OC)c1OC	binding, competition with immobilised ligand	10 µM	inhibition	99%
